assay: Toxicity liver stage against HepG2, at 10uM; format: cell-based; parameters: test concentration 10 uM, cell line HepG2-A16-CD81EGFP; details: human, HepG2-A16-CD81EGFP cells; read-out: INHIBITION
Procedure, shortened: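 Uninfected HepG2-A16-CD81EGFP cells, 3 × 10^3 per well, 1536-well, plated on prespotted compound at 10 μM final, parasite-free screening media added to match infected plates; puromycin 10 μM positive, DMSO 0.5% negative; run in parallel with 48 h PbLuc assay at 37 °C, 5% CO2; viability by CellTiter-Glo luminescence, normalized to controls.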

| Structure (SMILES) | cytotoxicity at 10 µM |
| --- | --- |
| CN(Cc1cc(C2CC2)[nH]n1)C(=O)c1cnn2ccn(C)c12 | -3.67% |
| CCC(CO)N(Cc1ccc(C(=O)O)cc1)Cc1ccsc1 (configuration not stated) | 2.17% |
| CCc1cnc(C)nc1NC1CC(=O)N(CC)C1 (configuration not stated) | 1.07% |
| COc1ccc2c(c1)OCC(Cc1ccc(N(C)C)nc1)C2 (configuration not stated) | 2.77% |
| Cc1cc(N2CCN(C(=O)Cc3c(C)nc(C)[nH]c3=O)CC2)cc(C)n1 | 9.66% |
| O=C(Cc1ccc(CO)cc1)N1CCN(c2ccccc2Cl)C(=O)C1 | 6.39% |
| Cc1ccc2c(c1)SCC(=O)N2Cc1noc(C2CCCO2)n1 (configuration not stated) | -0.0938% |
| CC(C)=CCC1(C(=O)O)CCCN(c2ccnc(N)n2)C1 (configuration not stated) | -13.7% |
| CCC1CN(C(=O)c2ccccc2N(C)C)CCN1C(C)C (configuration not stated) | -0.238% |
| CCN(Cc1ccncc1)Cc1c[nH]nc1-c1ccc(F)cc1 | -5.83% |
| CCc1nn(C)c(Cl)c1CN1C[C@H](NC(=O)CCO)[C@@H](C(C)C)C1 | 11.1% |
| CCc1[nH]c2c(CNC(=O)C3CCN(C)C3)cc(C)cc2c1C (configuration not stated) | -7.71% |
| O=C(C1CC1)N1CCN(C(=O)CSc2ccccn2)[C@H]2CS(=O)(=O)C[C@H]21 | -24.6% |
| O=C1CCOCCN1Cc1ccc(C(F)(F)F)c(F)c1 | -7.63% |
| Cc1nnc(SCCNC(=O)Cn2cnc3ccccc3c2=O)s1 | 4.79% |
| CN(C)CCN1CC(C(=O)N2CCC(c3cc(=O)[nH]cn3)CC2)CC1=O (configuration not stated) | -2.34% |
| CS(=O)(=O)N[C@H]1CN(CCOCc2ccccc2)C[C@@H]1C1CC1 | -1.1% |
| Clc1cc(NCc2nccs2)nc2[nH]ccc12 | 6.58% |
| CCOCC(O)c1nc2c([nH]1)CC(C)(C)CNC2=O (configuration not stated) | 4.71% |

| Structure (SMILES) | cytotoxicity at 10 µM |
| --- | --- |
| CCCc1ccc(OC23CCCN(CC2)C3)c(OC)c1 (configuration not stated) | -17.3% |
| C[C@@H]1CN(Cc2c[nH]c(CC3CCCC3)n2)CC[C@]1(C)O | 3.69% |
| Cc1ccc(C(=O)N2CCC3(CCC(=O)N(CCN(C)C)C3)CC2)nc1 | -1.62% |
| Cc1cc(-c2nn(C)c(Cl)c2CN2CCOCC2CC(N)=O)no1 (configuration not stated) | 3.3% |
| CCN(Cc1ccncc1)C(=O)CCn1c(C)cc2ccccc21 | -3.38% |
| O=S1(=O)COCCN1Cc1cccc(Cl)c1 | -11.4% |
| Cn1cccc1C(=O)N1CCCN(CCCc2ccccc2)CC1 | -16.4% |
| CCC1CN(C(=O)c2ccc(=O)[nH]c2)CCC(=O)N1Cc1ccccc1 (configuration not stated) | -17.6% |
| Cc1nc(CNC(=O)N(C)Cc2cnn(C)c2)cs1 | -14.3% |
| c1cnn(CC2CCCCN2c2ncnc3ccsc23)c1 (configuration not stated) | -13.9% |
| Cc1cnn(C2CCCN(C(=O)c3cccc(-n4cnnn4)c3)C2)c1 (configuration not stated) | -8.77% |
| CN(Cc1ccccc1)CC(O)Cn1cnc2ccc(Br)cc2c1=O (configuration not stated) | -9.04% |
| O=C(Nc1nccs1)NC1CCN(Cc2ccccc2)CC1 | -7.07% |
| Cc1nc(C(=O)N2CCCN(Cc3cnn(C)c3)CC2)ccc1C#N | -0.514% |
| Cc1cc(C[S+]([O-])CC(=O)Nc2c(C)cccc2C)no1 (configuration not stated) | -9.65% |
| CC(C)OCc1ccc(CNC(=O)CC(F)(F)F)cc1 | -2.26% |
| CCC1c2ccsc2CCN1C(=O)NCc1ccccn1 (configuration not stated) | -4.51% |
| O=C1C(NCc2nnc3n2CCCC3)CCN1c1ccccc1 (configuration not stated) | -11.2% |
| Cc1cc(C)c(CNC(=O)NCC2CCCN2C)c(=O)[nH]1 (configuration not stated) | -2.14% |

| Structure (SMILES) | cytotoxicity at 10 µM |
| --- | --- |
| COCC(=O)NC(C)Cc1cccc(Br)c1 (configuration not stated) | -8.21% |
| CCc1nnc2n1CCN(CCS(=O)(=O)c1ccccc1)C2 | -11.6% |
| O=C(COc1ccc2c(c1)CCC2)N1CCOCC1c1ncon1 (configuration not stated) | -10.2% |
| O=C(NCCNc1ccccn1)N1CCSCC1 | -9.58% |
| CS(=O)(=O)NCC1CCCN(C(=O)c2ccc(Cl)o2)C1 (configuration not stated) | -10.2% |
| CCOc1ccc(CC(=O)N2CCN(c3nccn3C)CC2)cc1 | 6.85% |
| CCCC(=O)N(C)Cc1nc(N2CCCC2)ncc1-c1ccncc1 | 9.76% |
| Cc1ccc(CN2CCC(O)(Cn3nc(-c4cccs4)oc3=O)CC2)o1 | 8.52% |
| Cc1ccc(CN2C(=O)CCC23CCC(NCC2CCOC2)CC3)cc1 (configuration not stated) | -4.75% |
| CN(CCO)CC1COCCN1C(=O)C1(c2cccs2)CCCC1 (configuration not stated) | -9.06% |
| NCC1CCC(c2c(C(N)=O)sc3ccccc23)CC1 (configuration not stated) | 1.52% |
| O=C1[C@H]2CN(Cc3cccs3)C[C@H]2CN1c1ccsc1 | -79% |
| CC(=O)N1CCC2(CC1)COC(COCc1ccccn1)C2 (configuration not stated) | -114% |
| COCc1cncc2c1CCN(C(=O)c1cccc(C#N)c1)C2 | -98.2% |
| CC(C)C(=O)N1CC[C@H]2N(C)CC[C@@]2(C(=O)N2CCOCC2)CC1 | -0.449% |
| CN(C)CCn1c2c(ccc1=O)CC(NC(=O)c1cnccn1)CC2 (configuration not stated) | -2.4% |
| CC(C)NC(=O)[C@@H]1C[C@H]2NCC[C@H]2O1 | -96.9% |
| O=C(c1ccncc1)N1CCC2(CC1)CCN(Cc1ccccn1)C2=O | -3.18% |
| O=C(c1ccco1)N1C2CCC(O)(CC2)C1CO (configuration not stated) | 6.88% |

— ChEMBL document CHEMBL4513216, “Probing the Open Global Health Chemical Diversity Library for Multistage-Active Starting Points for Next-Generation Antimalarials” (ACS Infect Dis, 2020)
